Assay results: paper PMC9063861 (RSC Advances, 2019)

Tests used:
[1] = molecular target: T1, Horseradish peroxidase (HRP) (Armoracia rusticana, UniProt P00433); assay: Kinetics of the oxidation of flavones catalyzed by HRP; assay type: biochemical
T1 sequence (P00433 31-338 limits assumed): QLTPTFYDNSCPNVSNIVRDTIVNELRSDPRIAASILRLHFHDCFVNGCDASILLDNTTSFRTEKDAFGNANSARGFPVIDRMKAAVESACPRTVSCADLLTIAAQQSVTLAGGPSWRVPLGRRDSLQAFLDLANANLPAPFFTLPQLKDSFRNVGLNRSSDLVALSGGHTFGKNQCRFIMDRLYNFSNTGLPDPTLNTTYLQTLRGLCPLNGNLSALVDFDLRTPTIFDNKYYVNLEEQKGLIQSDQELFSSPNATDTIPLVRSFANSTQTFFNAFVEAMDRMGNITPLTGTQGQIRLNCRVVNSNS
Outline: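 Horseradish peroxidase, >250 U mg−1. Oxidation products were quantified by LC-MS/MS using ESI in negative mode with multiple reaction monitoring. The mobile phase was acetonitrile–0.1% formic acid (aq) at 450 μL min−1. Nitrogen served as curtain and collision gas, at 13 and 6 psi respectively.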

[2] = molecular target: Laccase from Trametes versicolor; assay: Kinetics of the oxidation of flavones catalyzed by laccase; assay type: biochemical
Outline: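 Laccase from Trametes versicolor, 120 U g−1. Oxidation products were quantified by LC-MS/MS using ESI in negative mode with multiple reaction monitoring. The mobile phase was acetonitrile–0.1% formic acid (aq) at 450 μL min−1. Nitrogen served as curtain and collision gas, at 13 and 6 psi respectively.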

## O=c1cc(-c2ccc(O)cc2)oc2cc(O)cc(O)c12 [compound 1, apigenin]
[1]
  kinetic model of oxidation by HRP: Hill kinetic model
[1]; formation of the named product
  K m: 0.1635 mM
  n (Hill kinetic model): 2.944

## O=c1c(O)c(-c2ccc(O)cc2)oc2cc(O)cc(O)c12 [compound 5, kaempferol]
[2]
  kinetic model of oxidation by laccase: substrate inhibition kinetic model
[2]; formation of the named product
  K m: 8.288 ± 0.401 mM
[2]; read-out: Ki (inhibitory effect on laccase)
  Ki: 1660 µM

## O=C1C[C@@H](c2ccc(O)cc2)Oc2cc(O)cc(O)c21 [compound 8, naringenin]
[1]
  kinetic model of oxidation by HRP: substrate inhibition kinetics

## O=c1c(-c2ccc(O)cc2)coc2cc(O)ccc12 [compound 10, daidzein]
[2]
  kinetic model of oxidation by laccase: Hill-kinetic model
[1]
  kinetic model of oxidation by HRP: Hill kinetic model

## O=C(/C=C/c1ccc(O)cc1)c1ccc(O)cc1O [compound 12, isoliquiritigenin]
[2]
  kinetic model of oxidation by laccase: Hill-kinetic model
[1]
  kinetic model of oxidation by HRP: substrate inhibition kinetics
